Reference: ChEMBL document CHEMBL1137753, “Insecticidal heterolignans--tubuline polymerization inhibitors with activity against chewing pests” (Bioorg Med Chem, 2009)
The source made the active and inactive calls. Unless noted, the calls are words filed in the database; no cut-off is given here.

What was measured:
Format in all cases: functional, organism-based
Spodoptera frugiperda [1] = assay: Insecticidal activity against Spodoptera frugiperda larvae in disk of maize leaf at 500 g/ha treated as spray
Method in brief: (§1)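 The same acetone/DMF/emulsifier formulation, diluted in emulsifier-containing water, was sprayed onto maize leaf disks. Dried disks were infested with fall armyworm larvae and mortality was assessed after a set time. "+" denotes ≥80% larvae killed; n.a. denotes no larvae killed.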

Phaedon cochleariae [2] = assay: Insecticidal activity against Phaedon cochleariae larvae in disk of Chinese cabbage leaf at 500 g/ha treated as spray
Method in brief: (§2)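 This was sprayed on Chinese cabbage leaf disks. Once dry, disks were infested with mustard beetle larvae and mortality was scored after a set time. "+" denotes ≥80% larvae killed; n.a. denotes none killed.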

Spodoptera frugiperda [3] = assay: Insecticidal activity against Spodoptera frugiperda larvae in disk of maize leaf at 100 g/ha treated as spray; method in brief: as §1
Phaedon cochleariae [4] = assay: Insecticidal activity against Phaedon cochleariae larvae in disk of Chinese cabbage leaf treated as spray
Phaedon cochleariae [5] = assay: Insecticidal activity against Phaedon cochleariae larvae in disk of Chinese cabbage leaf at 20 g/ha treated as spray; method in brief: as §2
Spodoptera frugiperda [6] = assay: Insecticidal activity against Spodoptera frugiperda larvae in disk of maize leaf treated as spray
Phaedon cochleariae [7] = assay: Insecticidal activity against Phaedon cochleariae larvae in disk of Chinese cabbage leaf at 100 g/ha treated as spray; method in brief: as §2

`COc1ccc(C2C3=C(COC3=O)Nc3cc4c(cc32)OCO4)cn1` (stereo unspecified) was tested, and the Activity (Spodoptera frugiperda [1]) was “Active” and the Activity (Phaedon cochleariae [2]) was “Active”.

`COc1cc(OC)cc(C2C3=C(CC(C)OC3=O)Nc3cc4c(cc32)OCO4)c1` (stereo unspecified) was tested, and the Activity (Spodoptera frugiperda [1]) was “Active” and the Activity (Phaedon cochleariae [2]) was “Active”.

In the case of `O=C1OCC2=C1C(c1cc(Br)cc(Br)c1)c1cc3c(cc1N2)OCO3` (stereo unspecified), the Activity (Spodoptera frugiperda [3]) was “Active” and the Activity (Phaedon cochleariae [4]) was “inactive”.

With `N#CCOc1cccc(C2C3=C(COC3=O)Nc3cc4c(cc32)OCO4)c1` (stereo unspecified) the Activity (Spodoptera frugiperda [3]) was “Active” and the Activity (Phaedon cochleariae [2]) was “Active”.

In the case of `O=C1OCC2=C1C(c1cc(C(F)(F)F)cc(Cl)c1F)c1cc3c(cc1N2)OCO3` (stereo unspecified), the Activity (Spodoptera frugiperda [3]) was “Active” and the Activity (Phaedon cochleariae [5]) was “Active”.

For `N#Cc1cccc(C2C3=C(COC3=O)Nc3cc4c(cc32)OCO4)c1` (stereo unspecified), the Activity (Spodoptera frugiperda [1]) was “Active” and the Activity (Phaedon cochleariae [4]) was “inactive”.

`COc1cc(C2C3=C(COC3=O)Nc3cc4c(cc32)OCO4)cc(Br)c1OC` (stereo unspecified) was tested, and the Activity (Spodoptera frugiperda [6]) was “inactive” and the Activity (Phaedon cochleariae [7]) was “Active”.

`COc1cc(C2C3=C(COC3=O)Nc3cc4c(cc32)OCO4)cc(O)c1OC` (stereo unspecified) was tested, and the Activity (Spodoptera frugiperda [6]) was “inactive” and the Activity (Phaedon cochleariae [7]) was “Active”.

In the case of `CC1(C)OC(=O)C2=C1Nc1cc3c(cc1C2c1cccc(Cl)c1)OCO3` (stereo unspecified), the Activity (Spodoptera frugiperda [6]) was “inactive” and the Activity (Phaedon cochleariae [2]) was “Active”.

For `COc1cc(OC)cc(C2C3=C(COC3=O)Nc3cc4c(cc32)OC(F)(F)O4)c1` (stereo unspecified), the Activity (Spodoptera frugiperda [6]) was “inactive” and the Activity (Phaedon cochleariae [2]) was “Active”.

With `COc1cc(OC)cc(C2C3=C(COC3=O)Nc3cc4c(cc32)OCCO4)c1` (stereo unspecified) the Activity (Spodoptera frugiperda [3]) was “Active” and the Activity (Phaedon cochleariae [2]) was “Active”.

For `Cc1cccc(C2C3=C(COC3=O)Nc3cc4c(cc32)OCO4)c1` (stereo unspecified), the Activity (Spodoptera frugiperda [3]) was “Active” and the Activity (Phaedon cochleariae [4]) was “inactive”.

In the case of `O=C1OCC2=C1C(c1cncc(-c3ccc(F)cc3)c1)c1cc3c(cc1N2)OCO3` (stereo unspecified), the Activity (Spodoptera frugiperda [1]) was “Active” and the Activity (Phaedon cochleariae [7]) was “Active”.

`COc1cc(OC)cc(C2C3=C(Nc4cc5c(cc42)OCO5)C(C)(C)NC3=O)c1` (stereo unspecified) was tested, and the Activity (Spodoptera frugiperda [6]) was “inactive” and the Activity (Phaedon cochleariae [4]) was “inactive”.

For `CN1OC(C)(C)C2=C(C1=O)C(c1cccc(Cl)c1)c1cc3c(cc1N2)OCO3` (stereo unspecified), the Activity (Spodoptera frugiperda [1]) was “Active” and the Activity (Phaedon cochleariae [4]) was “inactive”.

In the case of `O=C1OCC2=C1C(c1cc(Br)c3c(c1)OCO3)c1cc3c(cc1N2)OCO3` (stereo unspecified), the Activity (Spodoptera frugiperda [1]) was “Active” and the Activity (Phaedon cochleariae [7]) was “Active”.

For `COc1cc(OC)cc(C2C3=C(COC3=O)Nc3c2ccc(C)c3C)c1` (stereo unspecified), the Activity (Spodoptera frugiperda [3]) was “Active” and the Activity (Phaedon cochleariae [7]) was “Active”.

In the case of `CCOc1cccc(C2C3=C(COC3=O)Nc3cc4c(cc32)OCO4)c1` (stereo unspecified), the Activity (Spodoptera frugiperda [3]) was “Active” and the Activity (Phaedon cochleariae [7]) was “Active”.

With `COc1ccc2c(c1)C(c1cc(OC)c(OC)c(OC)c1)C1=C(COC1=O)N2` (stereo unspecified) the Activity (Spodoptera frugiperda [6]) was “inactive” and the Activity (Phaedon cochleariae [5]) was “Active”.

`COc1cc(C2C3=C(CN(C(=O)OC(C)(C)C)C3=O)Nc3cc4c(cc32)OCO4)cc(OC)c1OC` (stereo unspecified) was tested, and the Activity (Spodoptera frugiperda [6]) was “inactive” and the Activity (Phaedon cochleariae [4]) was “inactive”.

With `O=C1OCC2=C1C(c1ccc(Cl)cc1)c1cc3c(cc1N2)OCO3` (stereo unspecified) the Activity (Spodoptera frugiperda [6]) was “inactive” and the Activity (Phaedon cochleariae [4]) was “inactive”.

`COc1cc(OC)cc(C2C3=C(CCC3=O)Nc3cc4c(cc32)OCO4)c1` (stereo unspecified) was tested, and the Activity (Spodoptera frugiperda [3]) was “Active” and the Activity (Phaedon cochleariae [2]) was “Active”.

`O=C1OCC2=C1C(c1cncc(Br)c1)c1cc3c(cc1N2)OCO3` (stereo unspecified) was tested, and the Activity (Spodoptera frugiperda [3]) was “Active” and the Activity (Phaedon cochleariae [4]) was “inactive”.

With `O=C1OCC2=C1C(c1cc(F)cc(F)c1)c1cc3c(cc1N2)OCO3` (stereo unspecified) the Activity (Phaedon cochleariae [7]) was “Active”.

For `O=C1OCC2=C1C(c1cc(Cl)cc(Cl)c1Cl)c1cc3c(cc1N2)OCO3` (stereo unspecified), the Activity (Spodoptera frugiperda [6]) was “inactive” and the Activity (Phaedon cochleariae [4]) was “inactive”.

`CC(C)Oc1cccc(C2C3=C(COC3=O)Nc3cc4c(cc32)OCO4)c1` (stereo unspecified) was tested, and the Activity (Spodoptera frugiperda [1]) was “Active” and the Activity (Phaedon cochleariae [4]) was “inactive”.

With `O=C1OCC2=C1C(c1ccc(F)c(Br)c1)c1cc3c(cc1N2)OCO3` (stereo unspecified) the Activity (Phaedon cochleariae [2]) was “Active”.

`O=C1CCCC2=C1C(c1cccc(Cl)c1)c1cc3c(cc1N2)OCO3` (stereo unspecified) was tested, and the Activity (Spodoptera frugiperda [6]) was “inactive” and the Activity (Phaedon cochleariae [4]) was “inactive”.

`CC1(C)CS(=O)(=O)C2=C1Nc1cc3c(cc1C2c1cccc(Cl)c1)OCO3` (stereo unspecified) was tested, and the Activity (Spodoptera frugiperda [6]) was “inactive” and the Activity (Phaedon cochleariae [4]) was “inactive”.

In the case of `COc1cc(OC)cc(C2C3=C(COC3=O)Nc3cc(SC)ccc32)c1` (stereo unspecified), the Activity (Spodoptera frugiperda [3]) was “Active” and the Activity (Phaedon cochleariae [2]) was “Active”.

In the case of `COc1cc(OC)cc(C2C3=C(COC3=O)Nc3c(OC)cc(C)cc32)c1` (stereo unspecified), the Activity (Spodoptera frugiperda [1]) was “Active” and the Activity (Phaedon cochleariae [5]) was “Active”.

In the case of `Clc1cccc(C2C3=C(CCC3)Nc3cc4c(cc32)OCO4)c1` (stereo unspecified), the Activity (Spodoptera frugiperda [6]) was “inactive” and the Activity (Phaedon cochleariae [4]) was “inactive”.

In the case of `COc1cc(C2C3=C(COC3=O)Nc3cc4c(cc32)OC(F)(F)O4)cc(OC)c1OC` (stereo unspecified), the Activity (Spodoptera frugiperda [6]) was “inactive” and the Activity (Phaedon cochleariae [7]) was “Active”.

`COc1cc(C2C3=C(COC3=O)Nc3cc4c(cc32)OCO4)cc2c1OCO2` (stereo unspecified) was tested, and the Activity (Spodoptera frugiperda [1]) was “Active”.

`O=C1OCC2=C1C(c1cc(Cl)ccc1Cl)c1cc3c(cc1N2)OCO3` (stereo unspecified) was tested, and the Activity (Spodoptera frugiperda [6]) was “inactive” and the Activity (Phaedon cochleariae [4]) was “inactive”.

With `CC1(C)NC(=O)C2=C1Nc1cc3c(cc1C2c1cccc(Cl)c1)OCO3` (stereo unspecified) the Activity (Spodoptera frugiperda [6]) was “inactive” and the Activity (Phaedon cochleariae [2]) was “Active”.

For `O=C1OCC2=C1C(c1ccc(F)c(Cl)c1)c1cc3c(cc1N2)OCO3` (stereo unspecified), the Activity (Spodoptera frugiperda [3]) was “Active” and the Activity (Phaedon cochleariae [4]) was “inactive”.
